# Bioassay records as filed in PubChem.
# A selection: hits, their analogues and other compounds. The true share with any hit is near 3.8%.
# MPTP inh: mitochondrial permeability transition pore inhibitors, primary screen, biochemical, isolated mouse mitochondria, absorbance; Ca2+ swelling absorbance, 30 min; actives 1.4% (n = 360,000); inhibition, % at 10 µM; AID 602449, 2012;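 active = inhibition of 50% or more, scaled per plate between neutral and stimulator controls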;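 also: 0% = DMSO wells given calcium and 100% = 1 mM EGTA wells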
# T cell HTS: modulators of CD8 T cell-vesicle binding, primary screen, mouse 2C CD8+ T cells, flow cytometry. 2C CD8+ T cell-vesicle binding; active compounds read low. response (vesicle binding), % at 7 µM. actives 0.068% (n = 330,000). AID 2052, 2009;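 active = response, share of CD8 T cells binding vesicles, and their 90th percentile fluorescence all below set limits, cut at about 80% in these data, passing the limit was not always enough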;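 also: values below 100% mean blocked vesicle binding to the CD8+ T cells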
#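 Assay system – 2C mouse CD8+ T cells · Also added – QL9-loaded Drosophila micro-vesicles · Timing – Cell–vesicle co-incubation 1.5 h at 37 °C, staining 20 min on ice · Signal – flow cytometry of vesicle-bound cells · Measure – percent CD8+ FL2 mean versus row control · Controls – Peptide-free naked vesicles (low) and QL9 vesicles with 0.7% DMSO vehicle (high)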
# Granule exo inh: LAMP-1 surface exposure blockers, TALL-104 cells – cell-based, flow cytometry, MLPCN library, primary screen | actives 0.66% (n = 360,000) | inhibition, % at 10 µM | TALL-104 LAMP-1 surface exposure; cells stimulated with thapsigargin and PMA;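 active = inhibition above about 55%, limit read from the data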
# Beta2AR agonist: beta2AR agonists driving receptor internalization, primary screen, cell-based, FAP fluorogen, flow cytometry; Am2.2-beta2AR cells; response, % (test concentration not listed); actives 0.43% (n = 340,000); AID 504454, 2011;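 active = response above a set limit, near 3 SD of response in nonfluorescent compounds, cut at about 42% in these data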
# Target sequence (P07550 whole entry, looked up): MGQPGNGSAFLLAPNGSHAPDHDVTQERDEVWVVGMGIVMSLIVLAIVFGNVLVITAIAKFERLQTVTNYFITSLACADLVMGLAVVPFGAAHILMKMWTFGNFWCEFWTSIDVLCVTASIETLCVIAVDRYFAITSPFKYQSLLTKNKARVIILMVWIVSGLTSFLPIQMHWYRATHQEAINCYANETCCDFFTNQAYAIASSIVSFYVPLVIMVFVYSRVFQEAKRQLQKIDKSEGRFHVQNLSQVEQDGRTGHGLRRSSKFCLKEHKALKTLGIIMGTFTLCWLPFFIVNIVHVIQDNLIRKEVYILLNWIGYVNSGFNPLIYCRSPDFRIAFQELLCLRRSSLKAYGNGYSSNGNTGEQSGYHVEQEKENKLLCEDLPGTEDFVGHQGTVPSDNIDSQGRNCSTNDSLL
# V-ATPase pHluor: regulators of yeast V-ATPase proton pumping, primary screen, pHLuorin cytosolic pH fluorescence. actives 0.37% (n = 350,000). AID 504577, 2011. S. cerevisiae. response, % at 10 µM; in the data active = response mostly above about 7.3%, no sharp cut-off; inactive = mostly below about 5.4%; also: actives read high
# rCAG binder: binders of r(CAG) RNA repeats, primary screen, biochemical, fluorescence; AID 651821, 2012; inhibition, % at 3 µM; actives 1.3% (n = 370,000); r(CAG) RNA repeat, TO-PRO-1 dye displacement fluorescence;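 active = inhibition above the plate cutoff, the mean of all test compounds on that plate plus 3 SD, cut at about 35% in these data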;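 also: 0% = DMSO alone and 100% = 100 µM mitoxantrone as full dye displacement; higher means more dye released from RNA so lower well fluorescence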
# rCAG binder conf: small molecules binding CAG repeat RNA – biochemical, fluorescence, confirmation; r(CAG) RNA repeat, TO-PRO-1 dye displacement fluorescence; AID 652065, 2013; shares compounds with rCAG binder; actives 70% (n = 4,300); inhibition, % at 3 µM;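 active = inhibition above a per-plate cutoff, the mean inhibition of sample wells plus 3 SD, cut at about 35% in these data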;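 also: loss of TO-PRO-1 fluorescence as compound displaces dye from 1x1 AA loop RNA; 0% = DMSO only wells and 100% = 100 µM mitoxantrone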
# DNA CAG counter: displacement of TO-PRO-1 from CAG DNA duplex, counter-screen for rCAG RNA repeat binder project, biochemical, fluorescence, TO-PRO-1 dye, d(CAG) DNA oligo | inhibition, % at 3 µM | d(CAG) DNA oligo TO-PRO-1 dye displacement | AID 652068, 2013 | shares compounds with rCAG binder | actives 94% (n = 4,300);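 active = inhibition above its plate's cutoff, the mean test-well inhibition plus 3 SD, cut at about 4.8% in these data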;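 also: 0% = DNA dye mix with DMSO and 100% = 100 µM mitoxantrone; hits displace the dye from DNA and so lower well fluorescence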
# Starred values were filed as active, the others as inactive; i = inactive; / = not tested or not shown.
SMILES,MPTP inh,T cell HTS,Granule exo inh,Beta2AR agonist,V-ATPase pHluor,rCAG binder,rCAG binder conf,DNA CAG counter
Cc1ccc(-c2noc(-c3ccccc3F)n2)cc1,1,79,-2,-12,-3,-3,/,/
O=C1CS/C(=C\[N+](=O)[O-])N1c1ccc(OC(F)(F)F)cc1,2,i,10,-4,1,49*,5,2
O=C(COc1ccc([N+](=O)[O-])cc1)Nc1cc(C(=O)O)cc(C(=O)O)c1,0,225,4,-3,-1,0,/,/
COC(=O)c1sc(NC(=S)NNC(=O)c2c(Br)c(C)nn2C)c(C(=O)OC)c1C,41,264,28,20,-6,69*,90*,70*
CCc1nnc(NS(=O)(=O)c2ccc(NC(=O)c3ccccc3C)cc2)s1,2,172,1,6,-2,23,/,/
O=C1CCCC2=C1C(c1cn(-c3ccccc3)nc1-c1cccs1)c1c([nH]c(=O)[nH]c1=O)N2 (stereo not drawn),-2,210,-1,18,-1,39*,27,15*
Cc1ccc(OCCNC(=O)[C@@H](Cc2ccccc2)NC(=O)[C@H]2O[C@@H](n3ccc(=O)[nH]c3=O)[C@H](O)[C@@H]2O)cc1C,/,/,/,/,/,1,/,/
O=C(Cc1ccc(Cl)cc1)Nc1ccc(S(=O)(=O)Nc2cnc3ccccc3n2)cc1,1,145,0,4,3,63*,59*,23*
O=C(O)COc1ccccc1/C=N/Nc1ccc(S(=O)(=O)N2CCOCC2)cc1[N+](=O)[O-],-4,348,0,1,-2,52*,39*,9.3*
COc1cc(NS(=O)(=O)c2ccc(NC(=O)COc3ccccc3Cl)cc2)nc(OC)n1,/,204,/,/,/,65*,38*,12*
Cc1cc(N2CCOCC2)nc(NCc2ccccc2)n1,8,250,4,-27,2,-3,/,/
CCCOc1ccc(/C=N/Nc2ccc(C(=O)O)cc2)c(OCCC)c1,1,/,-2,9,-3,55*,60*,22*
CCC(C)n1c(NC(=O)c2ccccc2)c(C#N)c2nc3ccccc3nc21 (stereo not drawn),3,408,8,-33,-1,38*,68*,31*
COc1cc([N+](=O)[O-])cc(/C=N/NC(=O)C(C)Nc2ccccc2C)c1O (stereo not drawn),0,245,-1,5,0,36*,29,10*
COCC#Cc1ccc(CC[C@H]2O[C@H]3CC[C@@H](CO)O[C@H]3C[C@H]2n2cc(C3CC3)nn2)cc1,/,/,/,/,/,0,/,/
Cc1noc(NS(=O)(=O)c2ccc(NC(=O)c3ccc(OC(C)C)cc3)cc2)c1C,-1,161,18,3,2,44*,26,4
O=C(OCc1ccc(F)cc1)c1ccc2c(c1)-c1ccccc1C2=O,-4,326,-3,-6,2,2,/,/
O=c1[nH][nH]c2cc(=O)n(-c3cccc(C(F)(F)F)c3)nc12,1,216,0,3,-3,59*,48*,17*
Cc1cc(Cl)ccc1OC(C)C(=O)Nc1ccc(C(=O)Nc2ccccc2C(=O)O)cc1 (stereo not drawn),0,343,6,14,-2,77*,87*,62*
c1coc(-c2nc3c4ccccc4ccn3c2Cc2ccsc2)c1,/,/,/,/,/,15,/,/
CC(C)C[C@H]1COc2cccc(NCCO)c2S(=O)(=O)N1,/,/,/,/,/,2,/,/
O=C1N2Cc3ccccc3C2CS(=O)(=O)N1C1CCCC1 (stereo not drawn),/,/,/,/,/,2,/,/
OCc1nc2nc(Cl)c(Cl)nc2[nH]1,-2,85,-3,4,1,-5,/,/
C[C@H](O)[C@@H]1C(=O)N2CCc3c([nH]c4cccc(-c5ccccc5)c34)[C@@H]2C[C@@H]1N(C)C(=O)c1ccco1,/,/,/,/,/,11,/,/
Cc1ccc(S(=O)(=O)NCc2ccncc2)cc1,25,268,12,1,/,1,/,/
SMILES,MPTP inh,T cell HTS,Granule exo inh,Beta2AR agonist,V-ATPase pHluor,rCAG binder,rCAG binder conf,DNA CAG counter
CCCCC[C@H](C)N1C[C@H](COCc2ccccc2)Oc2cc(N3CC[C@H](N(C)C)C3)ccc2S1(=O)=O,6,/,53,/,/,3,/,/
Cc1nc2cc(NC(=O)N3CCN(c4ccccn4)CC3)ccc2o1,1,525,2,0,-1,-3,/,/
CN1C(=O)/C(=C/c2ccc(-c3ccccc3[N+](=O)[O-])o2)SC1=Nc1ccc(Cl)c(C(=O)O)c1,10,486,-2,4,-1,43*,85*,51*
COc1ccc(/C=C/C(=O)Nc2c(C(=O)O)[nH]c3ccccc23)cc1OC,1,261,-3,-2,2,38*,26,7.0*
COc1cc(OC)cc(C(=O)NC(=S)Nc2ccc(Cl)c(C(=O)O)c2)c1,-1,380,4,8,/,14,/,/
COc1ccc(-c2nc3ccc(Br)cn3c2Cc2ccccc2C(F)(F)F)cc1OC,2,/,-1,/,/,43*,19,4.8*
O=C(O)C1=CCC(c2ccc(Cl)c(Cl)c2)N(S(=O)(=O)c2ccc(F)cc2)C1c1cccc(F)c1 (stereo not drawn),1,/,1,/,/,72*,68*,26*
CCCCC[C@@H](C)N1C[C@@H](COCc2ccccc2)Oc2cc(N3CC[C@H](O)C3)ccc2S1(=O)=O,0,/,-4,/,/,5,/,/
O=[N+]([O-])c1ccc(S(=O)(=O)Nc2ccc(-c3ccccc3)cc2)cc1,23,/,0,/,-2,45*,35*,8.7*
Cc1ccc(S(=O)(=O)NC(=O)Cn2nnc(-c3ccccc3)c2COc2ccc3ccccc3c2)cc1,3,/,-8,/,/,80*,86*,50*
COc1ccc(-c2cc(=O)n(-c3nc4ccccc4[nH]3)[nH]2)cc1,2,161,-3,15,-4,39*,15,10*
O=C(OC12CCCN(C1)/C(=C/c1cccc(Cl)c1)C2)c1ccccc1 (stereo not drawn),/,/,/,/,/,2,/,/
